Calls of active or inactive are those of the source. The calls are words filed in the database; no cut-off is given here.
What was measured:
[1] = system: NCI-H460; assay: Growth inhibition of human NCI-H460 cells after 3 days by crystal violet staining; assay type: functional; conditions: NCI-H460, 72 h
[2] = system: HCT-15; assay: Growth inhibition of human HCT15 cells after 3 days by crystal violet staining; assay type: functional; conditions: HCT-15, 72 h
[3] = Growth inhibition of human NCI60 cells after 3 days by crystal violet staining; assay type: functional; conditions: NCI60, 72 h
[4] = system: HUVEC; assay: Cytotoxicity against HUVEC after 1 hr by crystal violet staining; assay type: functional, cell-based, Homo sapiens
[5] = system: HUVEC; assay: Vascular disrupting activity in HUVEC assessed as change in cell morphology with detachment form substrate after 1 hr by crystal violet staining-based inverted light microscopy; assay type: functional, Homo sapiens
How it was run: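 HUVEC treated for 1 h with compound; morphology (cell retraction, rounding, detachment from substrate) examined by light microscopy.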

[6] = system: HUVEC; assay: Vascular disrupting activity in HUVEC assessed as appearance of blebbing morphology of rounded cells at 0.1 uM after 1 hr by FITC-onjugated DAPI staining-based immunofluorescence assay; assay type: functional, cell-based; conditions: Homo sapiens
How it was run: (§1)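 HUVEC exposed to vehicle or compound (0.1-1 μM range) for 1 h, then tubulin cytoskeleton examined by immunofluorescence for microtubule disorganization and blebbing of rounded cells.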

[7] = system: HUVEC; assay: Vascular disrupting activity in HUVEC assessed as disorganization of microtubule at 0.1 uM after 1 hr by FITC-onjugated DAPI staining-based immunofluorescence assay; assay type: functional, cell-based; conditions: Homo sapiens; how it was run: as §1
[8] = system: HUVEC; assay: Cytotoxicity against HUVEC after 72 hrs by crystal violet staining; assay type: functional, cell-based, Homo sapiens
[9] = Dissociation constant, pKa of the compound; assay type: physicochemical
[10] = system: MDA-MB-435; assay: Induction of necrosis in central region of human MDA-MB-435 cells exenografted in NCr nu/nu mouse at 80 mg/kg, ip administered as single dose measured after 24 hrs by haematoxylin/eosin staining-based histopathological analysis; assay type: functional, organism-based; design: dose 80 mg/kg
[11] = system: Mus musculus; assay: Vascular disrupting activity in C57BL/6N mouse assessed as rapid decrease in FGF2-induced vessel formation on permissive matrix at 20 m/kg, ip after 1 hr by FTC-conjugated staining based confocal microscopy; assay type: functional, organism-based
How it was run: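 Matrigel plug containing FGF-2 implanted in mice, vessels allowed to form over 7 days (plug without FGF-2 as negative control). Single ip dose given, then functional perfused vessels visualized 1 h later with FITC-isolectin B4 by confocal microscopy; at least three images per sample, n = 5.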

[12] = system: HUVEC; assay: Vascular disrupting activity in HUVEC assessed as disorganization of microtubule after 1 hr by FITC-onjugated DAPI staining-based immunofluorescence assay; assay type: functional, cell-based; conditions: Homo sapiens; how it was run: as §1
[13] = system: HUVEC; assay: Vascular disrupting activity in HUVEC assessed as appearance of blebbing morphology of rounded cells after 1 hr by FITC-onjugated DAPI staining-based immunofluorescence assay; assay type: functional, cell-based; conditions: Homo sapiens; how it was run: as §1
[14] = system: HUVEC; assay: Vascular disrupting activity in HUVEC assessed as disruption of capillary-like structure formation on permissive matrix at 1 uM after 1 hr by microscopy; assay type: functional, cell-based; conditions: Homo sapiens
How it was run: (§2)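 HUVEC seeded on 3D Matrigel form capillary-like cord networks by 24 h; compound then added to formed cords and images taken 1 h later to assess cord disruption and shortening.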

[15] = system: MDA-MB-435; assay: Induction of necrosis in central region of human MDA-MB-435 cells exenografted in NCr nu/nu mouse at 20 mg/kg, ip administered as single dose measured after 24 hrs by haematoxylin/eosin staining-based histopathological analysis; assay type: functional, organism-based; design: dose 20 mg/kg
[16] = system: HUVEC; assay: Vascular disrupting activity in HUVEC assessed as disruption of capillary-like structure formation on permissive matrix at 0.1 uM after 1 hr by microscopy; assay type: functional, cell-based; conditions: Homo sapiens; how it was run: as §2

| SMILES | GI50 [1] | GI50 [2] | GI50 [3] | IC50 ([5]; huvec) | also measured |
| --- | --- | --- | --- | --- | --- |
| COc1ccc(-c2nccn2-c2cc(OC)c(OC)c(OC)c2)cc1 | 1580 nM | 1150 nM | 4570 nM | – | – |
| COc1ccc(/C=C\c2cc(OC)c(OC)c(OC)c2)cc1O [COMBRETASTATIN A4] | < 10 nM | < 10 nM | 100 nM | – | IC50 ([4]; Homo sapiens, HUVEC, 1 h): 400 nM; IC50 ([5]; Homo sapiens, HUVEC, 1 h): 10 nM; Activity [6]: Active; Activity [7]: Active; IC50 ([8]; Homo sapiens, HUVEC, 72 h): 5 nM |
| COc1ccc(-c2cncn2-c2cc(OC)c(OC)c(OC)c2)cc1 [listing 1 of 2 here] | – | – | – | 950 nM | IC50 ([4]; huvec): 20000 nM; pKa [9]: 6.82; IC50 ([8]; huvec): 540 nM |
| COc1cc(-n2cncc2-c2ccc3ccccc3c2)cc(OC)c1OC [listing 1 of 3 here] | – | – | – | 40 nM | IC50 ([4]; huvec): 2100 nM; pKa [9]: 5.58; IC50 ([8]; huvec): 110 nM |
| COc1cc(-n2cncc2-c2ccc(N(C)C)cc2)cc(OC)c1OC | 79 nM | 36 nM | – | – | – |
| COc1ccc(-c2cncn2-c2cc(OC)c(OC)c(OC)c2)cc1F | < 10 nM | < 10 nM | 39.8 nM | – | IC50 ([4]; Homo sapiens, HUVEC, 1 h): 17000 nM; IC50 ([5]; Homo sapiens, HUVEC, 1 h): 17300 nM; IC50 ([8]; Homo sapiens, HUVEC, 72 h): 450 nM |
| COc1cc(-n2cncc2-c2ccc3ccccc3c2)cc(OC)c1OC [listing 2 of 3 here] | – | – | – | – | Activity [10]: Active; Activity [11]: Active; Activity [12]: Dose-dependent effect; Activity [13]: Dose-dependent effect; Activity [14]: Active; Activity [15]: Active; Activity [16]: Active |

The next lines start with results.

| GI50 [1] | GI50 [2] | SMILES | GI50 [3] | IC50 ([5]; huvec) | also measured |
| --- | --- | --- | --- | --- | --- |
| 270 nM | 80 nM | COc1cc(-n2ccnc2-c2ccc(N(C)C)cc2)cc(OC)c1OC | – | – | – |
| 363 nM | 170 nM | COc1ccc(-c2cncn2-c2cc(OC)c(OC)c(OC)c2)cc1 [listing 2 of 2 here] | 257 nM | 6530 nM | IC50 ([4]; Homo sapiens, HUVEC, 1 h): 36100 nM; IC50 ([8]; Homo sapiens, HUVEC, 72 h): 600 nM |
| 37 nM | 51 nM | COc1cc(-n2ccnc2-c2ccc3ccccc3c2)cc(OC)c1OC | 151 nM | – | – |
| 18 nM | 17 nM | COc1cc(-n2cncc2-c2ccc3ccccc3c2)cc(OC)c1OC [listing 3 of 3 here] | 72.4 nM | 41500 nM | IC50 ([4]; huvec): 28300 nM; IC50 ([8]; huvec): 540 nM |

From ChEMBL document CHEMBL1154738, “Vascular disrupting activity of tubulin-binding 1,5-diaryl-1H-imidazoles” (J Med Chem, 2009)
